# Bioassay records from PubChem BioAssay.
# T cruzi growth: T. cruzi proliferation inhibition. T. cruzi beta-gal in NIH3T3, GalScreen luminescence, 90 h. inhibition, % at 8.34 µM. hit rate 5.9% among 77,000. AID 624255;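 active = mean inhibition above about 93%, with at least 55% of replicates each passing it, limit read from the data, passing the limit was not always enough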
# Pf Dd2 growth: blocks growth of Plasmodium falciparum Dd2 parasites. activity change, % at 10 µM. P. falciparum Dd2 growth, SYBR Green, 72 h; hits give low values. hit rate 2.3% among 94,000; in the data active = activity change below about -80%
# IDH1 mut inh: blocks human IDH1 R132H reductase activity. O75874. diaphorase/resazurin fluorescence, 60 min. inhibition, % at 10 µM. hit rate 0.18% among 70,000. AID 624101; in the data active = inhibition above about 34%;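 note: 0% = DMSO and 100% = no enzyme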
# Target sequence (O75874 whole entry R132H): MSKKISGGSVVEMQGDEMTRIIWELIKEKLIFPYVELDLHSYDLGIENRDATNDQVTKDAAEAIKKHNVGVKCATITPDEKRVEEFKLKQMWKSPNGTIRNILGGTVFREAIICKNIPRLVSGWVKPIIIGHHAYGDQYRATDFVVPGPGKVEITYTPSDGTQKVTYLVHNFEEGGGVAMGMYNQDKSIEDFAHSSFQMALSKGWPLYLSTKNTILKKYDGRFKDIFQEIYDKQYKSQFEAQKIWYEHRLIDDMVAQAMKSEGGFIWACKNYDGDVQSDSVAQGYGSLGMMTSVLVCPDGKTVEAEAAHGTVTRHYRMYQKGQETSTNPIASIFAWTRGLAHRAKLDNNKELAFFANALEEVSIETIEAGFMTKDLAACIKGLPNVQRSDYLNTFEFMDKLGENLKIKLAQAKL
# GASC1 inh: inhibitors of human demethylase GASC-1 KDM4C; GST-KDM4C 2-372, H3K9me3 peptide, LANCE TR-FRET; inhibition, % at 12.5 µM; hit rate 0.15% among 96,000; Q9H3R0;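 active = mean replicate inhibition above about 25%, with at least 55% of replicates also reaching it, limit read from the data, passing the limit was not always enough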
#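 Material: N-terminal GST-fused human GASC-1 (KDM4C) fragment, residues 2-372. Input: 10 nM enzyme. Incubation: enzyme reaction 30 min, then detection 60 min, both room temperature. Doses: one test concentration per compound. Read-out basis: inhibition from TR-FRET ratio decrease. Detection: LANCE TR-FRET, excitation 340 nm, emissions 618 and 671 nm.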
# * = called active by the depositor; ? = inconclusive; . = no result given. Hits are enriched below; roughly 5.8% of the tested compounds scored in any of these assays.
SMILES,T cruzi growth,Pf Dd2 growth,IDH1 mut inh,GASC1 inh
C[C@@H]1CN([C@@H](C)CO)C(=O)c2cc(-c3ccc(C#N)cc3)cnc2O[C@@H]1CN(C)C(=O)Nc1ccccc1,55,43,6,33*
COc1ccc2c3c(n(C)c2c1)[C@@H](CO)N(CC1CCCCC1)CC31CCN(Cc2nccs2)CC1,.,-90*,.,1
C[C@@H]1CN([C@@H](C)CO)C(=O)c2cc(NC(=O)Nc3cccc4ccccc34)ccc2O[C@@H](C)CCCCO[C@@H]1CN(C)CC1CCCCC1,121,-88*,1,-1
C[C@@H]1CN([C@H](C)CO)C(=O)c2cc(NC(=O)Cc3ccccc3)ccc2O[C@@H]1CN(C)Cc1ccc(C(=O)Nc2ccccc2N)cc1,73,-85*,.,2
COc1ccc(C#Cc2cnc3c(c2)C(=O)N([C@@H](C)CO)C[C@H](C)[C@H](CN(C)C(=O)c2ccccc2F)O3)cc1,27,-82*,0,-1
COc1ccccc1C#Cc1ccc([C@H]2[C@@H](CO)N(C(=O)C3CCCC3)[C@H]2C#N)cc1,.,-27,.,-4
CN(C)c1ccc2c(c1)[C@@H]1C[C@@H](CC(=O)NCc3ccccn3)O[C@@H](CO)[C@@H]1O2,-11,-35,-10,28*
O=C(COc1ccccc1)Nc1ccc2oc(-c3cccc(Cl)c3Cl)nc2c1,.,.,0,.
C[C@H]1CCCCO[C@H](CN(C)CC2CCCCC2)[C@@H](C)CN([C@@H](C)CO)C(=O)c2cc(NC(=O)Nc3cccc4ccccc34)ccc2O1,121,-85*,.,-4
COc1ccc(NC(=O)Nc2ccc3c(c2)C(=O)N([C@H](C)CO)C[C@H](C)[C@H](CN(C)S(=O)(=O)c2ccc(Cl)cc2)OCCCC[C@@H](C)O3)cc1,33,-82*,0,0
CC(C)NC(=O)N1[C@H](CO)[C@@H](c2ccc(-c3ccc(F)cc3)cc2)[C@@H]1C#N,32,-10,.,-1
C[C@@H]1CN([C@H](C)CO)S(=O)(=O)c2ccc(-c3ccccc3F)cc2O[C@@H]1CN(C)Cc1cccnc1,75,-5,5,2
N#C[C@@H]1[C@@H](c2ccccc2-c2ccccc2F)[C@H](CO)N1C(=O)C1CC1,.,-88*,.,1
C[C@@H]1CCCCO[C@H](CN(C)C(=O)Nc2ccc(F)cc2)[C@@H](C)CN([C@@H](C)CO)C(=O)c2cc(NS(=O)(=O)c3ccccc3)ccc2O1,97,-76,1,-2
CCn1c(SCC(=O)Nc2c(C)cc(C)cc2C)nnc1-c1ccc(Br)cc1,.,.,0,.
COc1ccc([N+](=O)[O-])cc1NC(=O)CCSc1ccc(C)cc1,.,.,-1,.
COc1ccc(OC)c(NC(=O)c2ccc(N(C)S(=O)(=O)c3ccc(OC)c(OC)c3)cc2)c1,.,.,0,.
Cc1ccc(C)c(NC(=O)C(Cc2ccccc2)N2C(=O)c3ccccc3C2=O)c1 (stereo not given),.,.,0,.
c1ccc(Cn2c3ccccc3n3c(SCc4nc5ccccc5[nH]4)nnc23)cc1,.,.,0,.
N#C[C@@H]1[C@H](c2ccc(C3=CCCCC3)cc2)[C@@H](CO)N1C(=O)NC1CCCC1,.,-83*,.,5
CC(C)NC(=O)N(C)C[C@H]1Oc2ncc(C#Cc3ccccc3F)cc2C(=O)N([C@@H](C)CO)C[C@@H]1C,89,-82*,-1,-1
O=C(C[C@H]1C[C@H]2c3cc(NC(=O)Cc4ccncc4)ccc3O[C@H]2[C@H](CO)O1)NCc1ccccc1,6,-89*,0,-2
C/C=C/c1ccc2c(c1)[C@H]1[C@H](CCN1C(=O)c1cccc(F)c1)[C@H](CO)N2,.,-93*,.,0
O=C(C[C@H]1CC[C@@H]2[C@H](COC[C@@H](O)CN2C(=O)Nc2ccc(F)cc2)O1)NCCc1ccncc1,72,4,.,-2
COc1ccc(C(=O)O[C@H]2CC(C)=CCC3(C)CC[C@@](O)(C(C)C)[C@H]23)cc1 (stereo not given in full),.,.,0,.
SMILES,T cruzi growth,Pf Dd2 growth,IDH1 mut inh,GASC1 inh
COc1ccc(NC(=O)Nc2ccc3c(c2)C(=O)N([C@@H](C)CO)C[C@H](C)[C@@H](CN(C)S(=O)(=O)c2ccc(F)cc2)OCCCC[C@@H](C)O3)cc1,74,?,.,-1
COc1ccc(NC(=O)N(C)C[C@H]2OCc3ccccc3-c3c(n(C)c4ccccc34)C(=O)N([C@@H](C)CO)C[C@@H]2C)c(OC)c1,43,-85*,.,-1
COc1cccc(S(=O)(=O)Nc2ccc3c(c2)[C@H]2C[C@@H](CC(=O)O)O[C@H](CO)[C@H]2O3)c1,14,16,72*,38*
C[C@H](CO)N1C[C@H](C)[C@H](CN(C)S(=O)(=O)c2ccccc2)Oc2ncc(C#Cc3cccc(F)c3)cc2C1=O,50,-31,1,-3
COc1cccc(C#Cc2cnc3c(c2)C(=O)N([C@@H](C)CO)C[C@H](C)[C@H](CN(C)C(=O)C2CCCCC2)O3)c1,70,-83*,.,-1
COc1cccc(-c2cc(C(=O)Nc3ccc(S(=O)(=O)NC(C)=O)cc3)c3ccccc3n2)c1,.,.,-1,.
CSc1ccccc1NC(=O)CN(c1cc(Cl)ccc1C)S(C)(=O)=O,.,.,0,.
CC(C)NC(=O)N1CCCCN2[C@H](C1)[C@H](c1ccc(C#Cc3ccccc3F)cc1)[C@@H]2CO,70,1,.,-1
C[C@H](CO)N1C[C@H](C)[C@H](CN(C)S(=O)(=O)c2ccccc2)Oc2ccc(NC(=O)Cc3cn(C)c4ccccc34)cc2C1=O,71,-93*,.,.
O=C(COc1ccccc1[N+](=O)[O-])Nc1cccc(-c2nc3cc(Cl)cc(Cl)c3o2)c1,.,.,0,.
C[C@@H]1CN([C@H](C)CO)C(=O)c2cc(NC(=O)Nc3ccc(C(F)(F)F)cc3)ccc2O[C@@H](C)CCCCO[C@@H]1CN(C)Cc1ccncc1,92,-77,.,0
COc1ccc2c3c(n(C)c2c1)[C@@H](CO)NCC31CN(Cc2ccc(-c3ccccn3)cc2)C1,.,-89*,.,-1
CO[C@H]1CN(C)C(=O)c2ccc(NC(=O)CC(F)(F)F)cc2OC[C@@H](C)N(CC2CC2)C[C@H]1C,.,-86*,.,1
Cc1ccccc1-c1nc(C#N)c(NCCN2CCOCC2)o1,.,.,0,.
CCC(C)(C)C(=O)N1CCC(C(=O)OC)CC1,.,.,0,.
Cc1ccc(S(=O)(=O)NCC[C@@H]2CC[C@H](NC(=O)CC3CC3)[C@@H](CO)O2)cc1,-26,10,23,39*
CCOC(=O)c1c(NC(=O)CN2C(=O)c3ccccc3C2=O)sc(C)c1C,.,.,0,.
COc1ccc(CN(C)C[C@H]2Oc3c(NC(=O)c4ccc(-c5nccs5)cc4)cccc3C(=O)N([C@@H](C)CO)C[C@H]2C)cc1,.,-82*,-8,-1
COc1ccc(NC(=O)COc2ccc(CO)cc2OC)cc1,.,.,0,.
